The target of one assay is T1, Tyrosinase (Agaricus bisporus, UniProt O42713).
T1 sequence (O42713 whole entry): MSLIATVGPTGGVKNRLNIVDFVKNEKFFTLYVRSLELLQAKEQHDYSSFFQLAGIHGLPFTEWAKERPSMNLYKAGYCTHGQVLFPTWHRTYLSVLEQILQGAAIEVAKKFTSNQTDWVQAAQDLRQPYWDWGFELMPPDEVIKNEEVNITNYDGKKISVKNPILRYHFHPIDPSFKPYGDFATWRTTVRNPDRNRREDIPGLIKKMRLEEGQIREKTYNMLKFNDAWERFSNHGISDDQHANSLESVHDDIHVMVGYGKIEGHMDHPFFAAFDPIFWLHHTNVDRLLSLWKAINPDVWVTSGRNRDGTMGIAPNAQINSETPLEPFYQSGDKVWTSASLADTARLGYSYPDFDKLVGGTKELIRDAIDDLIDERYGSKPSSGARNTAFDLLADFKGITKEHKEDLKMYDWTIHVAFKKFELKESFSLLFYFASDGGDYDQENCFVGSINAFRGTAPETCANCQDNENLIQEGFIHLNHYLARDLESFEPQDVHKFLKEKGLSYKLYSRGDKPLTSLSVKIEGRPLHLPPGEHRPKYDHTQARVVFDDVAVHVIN
As to the kind of experiment: Inhibition of mushroom tyrosinase. Put shortly: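 Wells held 50 mM potassium phosphate pH 6.5, tyrosinase at 50 units/mL final and inhibitor in absolute ethanol (5-100 µM final). After 10 min at 25 °C, L-tyrosine was added to 1 mM. Absorbance at 450 nm was read every 5 min against an ethanol-only control. IC50 was taken from the linear zone at 20 min.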

The target of assay [1] is T2, Tyrosinase (Agaricus bisporus) (UniProt O42713).
T2 sequence (whole entry): T1 sequence (O42713 whole entry)
Nature of the assay: Inhibition of mushroom tyrosinase at 0.3 uM for 10 min preincubated before addition of 1 mM tyrosine.

Assay [2] deals with T2, Tyrosinase (Agaricus bisporus). As to the kind of experiment: Inhibition of mushroom tyrosinase at 0.3 uM for 10 min pre-incubated before addition of 3.75 mM tyrosine.
Assay [3] has the same target. Nature of the assay: Inhibition of mushroom tyrosinase at 0.3 uM for 10 min pre-incubated before addition of tyrosine.
Assay [4] has the same target. Nature of the assay: Inhibition of mushroom tyrosinase at 10 uM for 10 min pre-incubated before addition of tyrosine.

As a reminder, the IC50 is the concentration needed to halve the response being measured. A high value points to lower potency. One may read the inhibition as how much of the control response was suppressed. A low value points to a weak effect. `CCC(C)(C)C(OC(=O)CCc1ccc(O)cc1O)C(C)(C)CC` had an IC50 against Tyrosinase of 150 nM. The inhibition in assay [1] stood at 97%; in assay [2] it was 86%; in assay [3] it was 80%.
In the case of `CC(C)(C)COC(=O)CCc1ccc(O)cc1O`, the IC50 against Tyrosinase is 180 nM.
Same read-out and setting: for `CC(C)(C)OC(=O)CCc1ccc(O)cc1O` the value was 14900 nM.
`O=C(O)CCc1ccc(O)cc1O` yielded a half-maximal inhibitory concentration (IC50) at Tyrosinase of 1850 nM. This molecule also returned an inhibition in assay [4] of 80%.
`CC(C)OC(=O)CCc1ccc(O)cc1O`: the IC50 at Tyrosinase turned out to be 70 nM.
On the same count and under the same terms, for `CCCCCCCCOC(=O)CCc1ccc(O)cc1O` the value was 700 nM; for `CCOC(=O)CCc1ccc(O)cc1O`, 220 nM.
